# Screens: PubChem BioAssay, several laboratories
# In the library only some 4.1% were active in any assay of this set; here they are far more common.
# KCNK9 block: KCNK9 potassium channel inhibitors, primary screen, HEK293 cells, thallium flux; B-score at 10 µM; hit rate 1.2% among 310,000; Potassium channel subfamily K member 9 (Homo sapiens), Q9NPC2; FluxOR thallium flux fluorescence; active compounds read low;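 active = ratio B-score over 3 SD below the library mean, with starting fluorescence within 5 SD of its mean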;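 also: negative B-score means less thallium flux so channel inhibition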
# Target sequence (Q9NPC2 whole entry, looked up): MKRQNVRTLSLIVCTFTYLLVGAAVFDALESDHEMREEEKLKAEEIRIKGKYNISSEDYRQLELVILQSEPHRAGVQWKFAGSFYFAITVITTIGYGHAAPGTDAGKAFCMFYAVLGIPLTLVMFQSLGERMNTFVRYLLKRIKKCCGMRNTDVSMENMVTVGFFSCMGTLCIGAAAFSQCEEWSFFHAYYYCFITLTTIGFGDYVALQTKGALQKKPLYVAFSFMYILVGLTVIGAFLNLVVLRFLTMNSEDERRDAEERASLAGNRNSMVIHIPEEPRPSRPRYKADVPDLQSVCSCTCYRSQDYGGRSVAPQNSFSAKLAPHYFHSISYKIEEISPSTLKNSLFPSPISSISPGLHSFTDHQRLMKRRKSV
# KCNK3 inh: human KCNK3 channel inhibitors, primary screen, CHO cells, FluxOR thallium flux, B-score; Potassium channel subfamily K member 3 (Homo sapiens), O14649; FluxOR fluorescence; active compounds read low; B-score at 10 µM; hit rate 0.84% among 340,000; AID 602410, 2012;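 active = B-score under library mean minus 4 SD, starting fluorescence ratio at most library mean plus 5 SD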;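 also: more negative B-score means stronger inhibition of thallium flux through KCNK3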
# KCNQ1 act: potentiators or activators of KCNQ1 channel, primary screen, cell-based, thallium flux, high-throughput. B-score at 10 µM. CHO-K1 KCNQ1, thallium flux FluxOR fluorescence; active compounds read high. Potassium voltage-gated channel subfamily KQT member 1 (Homo sapiens), P51787. hit rate 0.35% among 310,000;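 active = fluorescence ratio B-score, a plate-corrected score, at least three library SD, with initial intensity B-score within 5 SD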
#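 Medium – assay buffer, equal DMSO in all wells · Material – CHO-K1 cell line with stable KCNQ1 potassium channel expression · Signal – kinetic FluxOR thallium fluorescence, 10-s 1-Hz baseline, 110-s post-stimulus read · Compound – single concentration per compound, DMSO matched to controls · Schedule – 37 °C overnight plating, 90-min dark dye load, 20-min compound pretreatment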
# KCNQ1 inh: inhibitors of human KCNQ1 channel, primary screen, cell-based, thallium flux, high-throughput; Potassium voltage-gated channel subfamily KQT member 1 (Homo sapiens), P51787; CHO-K1 KCNQ1, FluxOR thallium flux fluorescence; active compounds read high; B-score at 10 µM; hit rate 1.3% among 310,000; AID 2642, 2010;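 active = compounds whose thallium flux B-score, printed positive for inhibition, exceeds three library SD while starting fluorescence stays within three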;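 also: channel opened by potassium depolarization with thallium stimulus after 20 min compound exposure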
# Cl transport mod: KCC2 cotransporter modulators, thallium flux, primary screen, cell-based, HEK293 KCC2, FluoZin-2 fluorescence, MLSMR | Solute carrier family 12 member 5 (Homo sapiens), Q9H2X9 | KCC2 cells, thallium flux FluoZin-2 fluorescence | B-score of Tl+ flux slope (higher = more flux/activation; lower = inhibition) at 10 µM | hit rate 2.2% among 190,000 | AID 1456, 2008;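 active = thallium flux slope and its plate-corrected score both differing from the plate sample mean at a set confidence after two filtering rounds, in either direction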;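 also: slope of fluorescence scaled to starting intensity during 10 to 20 s after thallium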
# hERG rescue: hERG rescue from dofetilide block, primary screen, cell-based, CHO-hERG, FluxOR thallium flux, dofetilide IC70; Voltage-gated inwardly rectifying potassium channel KCNH2 (Homo sapiens), Q12809; dofetilide IC70 present; activation (rescue from dofetilide block), less the hit threshold, % at 10 µM; hit rate 0.51% among 310,000; AID 1511, 2009;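 active = activation above the mean of controls blocked by dofetilide plus 5 SD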;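 also: thallium influx through hERG after potassium depolarization seen as dye fluorescence rise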
# KCNK9 block conf: KCNK9 potassium channel inhibitors, confirmation, HEK293 cells, thallium flux, duplicate. shares compounds with KCNK9 block. FluxOR thallium flux fluorescence. inhibition, % at 10 µM. hit rate 43% among 4,900;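 active = thallium signal inhibited by more than 5 SD of the compound-free buffer control wells, on both duplicate plates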;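 also: 0% = assay buffer control wells without compound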
# Kir2-1 spec: mouse Kir2.1 channel inhibition, confirmation, selectivity assay for KCNK9 modulator project, cell-based, HEK293, thallium flux; shares compounds with KCNK9 block; hit rate 4% among 4,900; inhibition, % at 10 µM; Kir2.1 cells, FluxOR thallium flux fluorescence;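 active = thallium signal drop more than 5 SD beyond the mean of the no-compound control wells, seen in both duplicate plates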;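 also: signal is fluorescence rise after thallium addition divided by baseline fluorescence; plate controls were assay buffer only for no effect and full block by chlorpromazine control for full effect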
# HEK293 Tl ctr: thallium flux in non-induced HEK293 cells, confirmation, counter-screen for KCNK9 inhibitor project, cell-based, second counter screen, non-induced KCNK9-HEK293. shares compounds with KCNK9 block. FluxOR thallium flux. inhibition, % at 10 µM. hit rate 40% among 4,900. AID 492997, 2010;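 active = thallium signal drop beyond 5 SD of the untreated control mean, on both duplicate plates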;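 also: plate controls were buffer only IC0 wells for no effect and SID17386958 at its maximal inhibitory level for full effect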
# Starred values were filed as active, the others as inactive; i = inactive; / = not tested or not shown.
SMILES,KCNK9 block,KCNK3 inh,KCNQ1 act,KCNQ1 inh,Cl transport mod,hERG rescue,KCNK9 block conf,Kir2-1 spec,HEK293 Tl ctr
Cc1cc(Br)ccc1NC(=O)c1ccco1,i,i,i,i,/,-10.5,/,/,/
Cc1cc(Oc2ccc3ccccc3c2)nc(SCC(=O)c2ccccc2)n1,-13.3*,i,i,i,-1.1,-10.1,75.5%*,i,38.5%*
CC(C)C1COC(c2cccn2Cc2ccccc2Cl)=N1 (centres undefined),i,i,i,i,0.732,-4.3,i,i,29.5%*
Cc1c(NC(=S)NC(=O)c2sc3ccccc3c2Cl)cccc1C(=O)O,i,i,i,i,-2.74,0.3,/,/,/
O=C(c1ccco1)N1CCN(S(=O)(=O)c2ccc(S(=O)(=O)NC3CCCCC3)cc2)CC1,i,i,i,i,-0.676,-6.9,/,/,/
CCCN(CCC)c1ccc(CC(=O)NC(C)Cc2ccccc2)cc1 (centres undefined),i,i,i,i,-1.82,-5.7,i,i,i
COc1cc(OC)c(OC)cc1/C=C1/Cc2ccccc2C1=O,i,i,i,i,/,-13.3,/,/,/
O=C(Cc1c(F)cccc1Cl)Nc1nc2ccccc2s1,-13.3*,i,i,i,-0.832,-6.5,i,i,49.5%*
Cc1ccc(C)c(N2CCN(S(=O)(=O)c3c(C)noc3C)CC2)c1,i,i,i,i,/,-0.6,i,i,28.0%*
C=CCn1c(SCC(=O)Nc2sccc2C(N)=O)nc2ccccc2c1=O,i,i,i,i,-1.55,-7.6,/,/,/
O=C(c1ccc2ccccc2c1)C1CCCN(C(=O)c2cnccn2)C1 (centres undefined),i,i,i,i,0.345,-10.7,i,i,i
Clc1ccc2nc(N3CCCCC3)[nH]c2c1,i,i,i,i,-0.254,-11.0,/,/,/
Cc1cc(C(=O)N/N=C/c2ccc(-c3cccc(Cl)c3)o2)n[nH]1,-14.3*,i,i,i,/,-10.1,33.5%*,i,32.0%*
Cc1cc(OCc2ccc(F)cc2)nc(-c2ccccc2O)n1,-10.2*,i,i,i,/,-3.6,66.5%*,i,37.0%*
Cc1ccc(-c2[nH]c(-c3ccc(C(=O)O)cc3)nc2-c2ccccc2)cc1,i,i,i,i,0.0152,-12.2,/,/,/
CSc1ccc(C(=O)C2CCCN(C(=O)c3nonc3C)C2)cc1 (centres undefined),i,i,i,i,/,-5.2,i,i,i
CC(C)CCNC(=O)COc1ccc(N(C)S(=O)(=O)c2ccc(F)cc2)cc1,i,i,i,i,-0.115,-20.8,/,/,/
CCOCc1c(C(=O)NC2=Nc3ccccc3NC(CC)=C2C(=O)OCC)oc2ccccc12,-16.4*,i,i,i,-0.89,-4.7,47.0%*,i,i
